# Bioassay records: PubChem, several laboratories
# SIAE primary: inhibitors of human sialic acid acetylesterase SIAE; Q9HAT2; inhibition, % at 9.66 µM; SIAE FP-Rh probe binding, fluorescence polarization; 370,000 compounds, 0.69% hits;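 active = inhibition above a cutoff: mean of compounds within the control limits plus 3 SD of those, cut at about 17% in these data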;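 also: 0% = plate median of compound wells and 100% = probe without SIAE protein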
# Target sequence (Q9HAT2 whole entry, looked up): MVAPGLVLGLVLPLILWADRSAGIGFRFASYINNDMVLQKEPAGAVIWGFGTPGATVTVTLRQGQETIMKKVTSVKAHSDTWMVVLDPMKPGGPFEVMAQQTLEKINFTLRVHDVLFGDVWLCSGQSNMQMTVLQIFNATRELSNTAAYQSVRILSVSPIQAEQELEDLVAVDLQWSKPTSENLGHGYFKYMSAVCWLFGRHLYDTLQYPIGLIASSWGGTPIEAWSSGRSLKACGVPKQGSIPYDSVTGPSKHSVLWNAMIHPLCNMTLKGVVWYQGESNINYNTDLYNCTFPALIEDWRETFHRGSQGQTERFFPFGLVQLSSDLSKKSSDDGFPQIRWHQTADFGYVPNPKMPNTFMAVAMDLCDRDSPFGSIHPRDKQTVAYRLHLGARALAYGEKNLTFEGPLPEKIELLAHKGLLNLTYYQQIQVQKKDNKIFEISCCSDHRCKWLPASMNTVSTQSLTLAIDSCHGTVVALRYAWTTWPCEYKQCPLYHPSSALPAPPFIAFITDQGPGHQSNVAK
# TCR-CD3 inh: inhibitors of human TCR-CD3 interaction; TAMRA-labeled TCR probe fluorescence, biochemical; inhibition, % at 9.4 µM; 360,000 compounds, 0.37% hits; AID 651800; in the data active = inhibition above about 19%;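 also: recombinant mutant TCR 2C K166C tagged with TAMRA read by polarization; 0% = receptor in buffer alone and 100% = receptor with positive control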
# ATG4B inh: inhibitors of human ATG4B cysteine protease; AID 504462; Q9Y4P1; ATG4B cleavage of LC3-PLA2, NBD-HPC fluorescence, 1 h; inhibition, % at 8.33 µM; 340,000 compounds, 0.51% hits; in the data active = inhibition above about 40%
# HTRA1 inh: inhibitors of human serine peptidase HTRA1; recombinant HTRA1, FP-rhodamine activity-based probe, fluorescence polarization; AID 504803; inhibition, % at 5.96 µM; 340,000 compounds, 0.5% hits; Q92743; in the data active = inhibition above about 36%;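 also: 0% = enzyme with DMSO and 100% = wells lacking enzyme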
# ABHD4 inh: inhibits mouse alpha/beta hydrolase domain 4. purified mABHD4, FP-Rh probe fluorescence polarization. inhibition, % at 8.92 µM. 370,000 compounds, 0.54% hits. AID 720543;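 active = inhibition exceeding the mean over every tested compound plus 3 SD, cut at about 30% in these data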;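 also: 0% = plate median of compound wells and 100% = S159A mutant with DMSO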
#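 system = mouse ABHD4 enzyme, wild type | medium = HEPES pH 7.0, NaCl, Pluronic buffer | also added = FP-Rh probe | incubation = Enzyme–compound pre-incubation 45 min, then probe 60 min, both 25 °C | technique = fluorescence polarization, excitation 525 nm, emission 598 nm, BODIPY TMR filters | controls = S159A mutant high control, sample median low control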
# PRMT1 FP inh: inhibitors of human PRMT1; recombinant PRMT1, activity-based probe fluorescence polarization; inhibition, % at 2.79 µM; 370,000 compounds, 1.3% hits; AID 652257;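 active = inhibition above about 21% made by adding two undisclosed values, limit read from the data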
# mABHD4 conf: ABHD4 (mouse) inhibition, FP confirmation. shares compounds with ABHD4 inh. purified mABHD4, FP-Rh probe fluorescence polarization. inhibition, % at 8.92 µM. 1,800 compounds, 55% hits. AID 720658;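 active = mean inhibition across replicates above the hit cutoff set in the primary screen, cut at about 30% in these data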;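 also: 0% = wild-type ABHD4 with DMSO and 100% = catalytically dead S159A mutant with DMSO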
# SIAE confirm: human SIAE inhibition, confirmation | shares compounds with SIAE primary | SIAE FP-Rh activity-based probe, fluorescence polarization | inhibition, % at 9.66 µM | 2,300 compounds, 13% hits;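 active = mean inhibition of the replicates above the hit cutoff set in the primary screen, cut at about 17% in these data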;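 also: 0% = SIAE with DMSO and probe and 100% = probe without SIAE; inhibitors lower polarization as more probe stays unbound to SIAE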
# * hit, by the source's call; nt = not tested or not shown. This is a sample that favours compounds with a hit; in the whole collection about 2.9% have one here.
SMILES,SIAE primary,TCR-CD3 inh,ATG4B inh,HTRA1 inh,ABHD4 inh,PRMT1 FP inh,SIAE confirm,others
CCS(=O)(=O)CCSP(=O)(OC)OC,34*,-5,-5,2,-6,8,49*,
O=C(/C=C/c1ccccc1)NC(=S)N1C[C@H]2C[C@H](C1)c1cccc(=O)n1C2,1,-2,-17,-8,3,9,nt,
CN(C(=O)Oc1cccc2ccccc12)C1C=CCC1 (configuration not stated),8,1,4,-1,0,-6,nt,
NP(=O)(OCCCc1ccccc1)Oc1ccccc1Cl (configuration not stated),57*,8,10,11,2,-1,54*,
CN(C(=O)Cc1ccc2c(c1)OCO2)C1CCCN(Cc2ccccc2F)C1 (configuration not stated),23*,2,-1,1,-4,-1,2,
CN1/C(=C\C=C2C(=O)NC(=S)NC2=O)C(C)(C)c2ccccc21,60*,-2,-6,-1,-16,-41,153*,
CN(C)C(CNC(=O)Cc1c(Cl)cccc1Cl)c1ccccc1 (configuration not stated),17*,-4,9,-4,8,-3,4,
O=c1[nH]c(O)c(N=Nc2ccc3c(c2)OCCO3)c(=O)[nH]1,17*,4,3,4,-2,-2,1,
C=C1C/C(=C/C)C(=O)O[C@@H]2CCN3CC=C(COC(=O)[C@]1(C)O)[C@H]23,3,0,-10,-8,7,0,nt,
CNC(=O)Oc1cccc(-c2cn3cc(OC(=O)NC)ccc3n2)c1,17*,7,3,21,40*,10,5,mABHD4 conf=22
c1ccc(Cn2nnnc2C2CN=C(c3ccccc3)c3ccccc3N2)cc1 (configuration not stated),-1,nt,nt,nt,-4,2,nt,
COc1ccc(CN2CCCC(C(=O)c3ccc(Cl)cc3)C2)c(OC)c1 (configuration not stated),18*,7,5,2,1,-2,-4,
NS(=O)(=O)c1ccc(-c2ccc(C=C3C(=O)NC(=O)NC3=O)o2)cc1,2,-5,11,-1,0,19,nt,
CC1(C)OC(c2ccccc2)=C/C(=C/C=C2C(=O)NC(=S)NC2=O)O1,-212,-117,11,nt,-160,2,nt,
Cc1ccc(-c2cc(-c3ccc(C)cc3)[n+](C)o2)cc1,18*,6,0,9,15,-1,1,
COc1cccc(C(=O)NCCN2CCC3(CC2)C(=O)NCN3c2ccccc2)c1,-2,-3,nt,nt,6,1,nt,
C[C@]12CCC(=O)C=C1CC[C@@H]1[C@@H]2CC[C@@]2(C)[C@H]1CC[C@]2(C)O,-2,-6,-7,-3,-4,3,nt,
O=c1cc(C(F)(F)F)c2cc3c4c(c2o1)CCCN4CCC3,18*,9,-6,-10,29,101*,10,
O=C(c1ccc2c(c1)N(Cc1ccc(F)cc1)CCS2)N1CCC2(CC1)OCCO2,18*,-3,-9,2,4,1,2,
CNC(=O)O/N=C/c1nn(C(=O)C(C)(C)C)cc1Br,17*,-4,4,22,0,-2,2,
N#CC1=C(N)Oc2c(c(=O)oc3ccccc23)C1c1ccc([N+](=O)[O-])o1 (configuration not stated),22*,2,1,4,10,11,-3,
C/C(=N\N1CCCCCC1)c1c(O)n(-c2ccccc2)c(=O)[nH]c1=O,50*,-5,30,-1,-17,1,5,
C=CCn1c(O)c(C(CC)=Nc2ccc3c(c2)CCC3)c(=O)[nH]c1=O,2,3,1,6,4,-1,nt,
CC(C)CCOP(N)(=O)Oc1ccccc1Cl (configuration not stated),39*,-4,2,2,2,0,30*,
CCOC(=O)C1=C(C(=O)OCC)C2(c3ccccc3)c3ccccc3C1(C)N2C (configuration not stated),-37,-31,nt,nt,-87,-5,nt,
SMILES,SIAE primary,TCR-CD3 inh,ATG4B inh,HTRA1 inh,ABHD4 inh,PRMT1 FP inh,SIAE confirm,others
Cc1ccc(N2CCNCC2C)cc1 (configuration not stated),-2,0,2,6,-8,-3,nt,
COP(=O)(/C=C(\Cl)c1ccccc1)/C=C(\Cl)c1ccccc1,0,3,-6,-2,1,-1,nt,
COc1ccc(C)cc1NC1=NCCCS1,-2,-1,0,-8,2,-4,nt,
O=C(N/N=C/C1C(=O)NC(=S)N(c2ccccc2)C1=O)c1cc(Br)c(O)c(Br)c1 (configuration not stated),-3,14,5,36,42*,6,nt,mABHD4 conf=48*
Cn1cc(C=C2C(=O)NC(=O)NC2=O)c2ccccc21,47*,3,4,3,5,11,-22,
O=C(O)c1cc(S(=O)(=O)N2CC3CC(C2)c2cccc(=O)n2C3)ccc1F (configuration not stated),1,3,nt,nt,-4,1,nt,
Cc1ccc(N2C(=O)NC(=O)/C(=C\c3cn(CC(=O)O)c4ccccc34)C2=O)cc1,-45,-3,6,-9,-5,0,nt,
CCOc1ccc(/C=C2/C(=O)NC(=O)N(CCc3ccc(F)cc3)C2=O)cc1,-14,-2,2,2,-6,10,nt,
CCC1(c2ccccc2)C(=O)N(C)C(=O)N(C)C1=O,3,-11,-18,-4,3,1,nt,
NP(=O)(OCCCc1ccccc1)Oc1ccc(Cl)cc1 (configuration not stated),49*,-2,29,-4,-2,0,46*,
CC1=NN(c2ccccc2)C(=O)C1/C=C1/C(=O)NC(=O)N(c2cc(C)cc(C)c2)C1=O (configuration not stated),75*,5,0,0,-6,1,-1,
COc1cc2c(cc1OC)-c1c(OC)c(OC)cc3c1[C@H](C2)[N+](C)(C)CC3,18*,-3,-1,-3,2,-1,3,
O=c1[nH]c(=S)n(-c2ccc(Br)cc2)c(O)c1C=Nc1ccc(N2CCOCC2)cc1,7,4,5,22,22,4,nt,
O=[N+]([O-])c1ccc(C(c2ccc([N+](=O)[O-])cc2)c2ccc([N+](=O)[O-])cc2)cc1,-13,7,-6,-24,-1,2,nt,
COC(=O)C1C(c2ccccc2)CC2CCC1N2C (configuration not stated),-3,-1,nt,nt,7,0,nt,
